Screening data from PubChem BioAssay.
V1aR counter – agonists of human V1a receptor, primary screen, counter-screen for OXTR agonist project, fluorescence, CHO-V1R cells; Fluo-8 calcium fluorescence, agonist mode; 0% DMSO, 100% 3 nM vasopressin; AID 2797, 2010; 320,000 compounds, 0.25% hits; Vasopressin V1a receptor (Homo sapiens), P37288; activation, % at 3 µM;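 active means activation above the mean activation of all tested compounds plus 3 SD, per screening run, cut at about 20% in these data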;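 further: signal is peak over basal fluorescence ratio across a 100 second FLIPR read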
OXTR potentiate – human OXTR potentiators, primary screen, fluorescence, CHO-OTR cells, Fluo-8 calcium. Oxytocin receptor (Homo sapiens), P30559. Fluo-8 calcium fluorescence, potentiator mode; 0% = oxytocin EC15, 100% = EC100. activation, % at 3 µM. 320,000 compounds, 0.061% hits;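 active means activation above that plate's cutoff, the mean activation of tested compounds plus 3 SD, cut at about 6.6% in these data, passing the limit was not always enough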;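 further: 100% uses oxytocin at 75 nM as the full agonist control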
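Measured by – Fluo-8 calcium dye fluorescence · Test system – human OTR in CHO cells · Dosing – one concentration, 3.0 µM compound · Controls – EC15 oxytocin alone as 0%, 75 nM oxytocin as 100% · Evaluation – normalized max/min fluorescence ratio, % activation · Timing – 6 min pre-incubation, 100 s read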
TAAR1 antagonist – human TAAR1 antagonists, primary screen, Fluo-8 calcium fluorescence, CHO RD-HGA16 cells; inhibition, % at 3 µM; AID 624466, 2012; antagonist; 360,000 compounds, 1.5% hits; Trace amine-associated receptor 1 (Homo sapiens), Q96RJ0;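 active means inhibition above a per-plate cutoff, the mean inhibition of test compounds on that plate plus 3 SD, cut at about 49% in these data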;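 further: 0% = DMSO plus EC80 beta-PEA response and 100% = DMSO alone without agonist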
Target sequence (Q96RJ0 whole entry, looked up): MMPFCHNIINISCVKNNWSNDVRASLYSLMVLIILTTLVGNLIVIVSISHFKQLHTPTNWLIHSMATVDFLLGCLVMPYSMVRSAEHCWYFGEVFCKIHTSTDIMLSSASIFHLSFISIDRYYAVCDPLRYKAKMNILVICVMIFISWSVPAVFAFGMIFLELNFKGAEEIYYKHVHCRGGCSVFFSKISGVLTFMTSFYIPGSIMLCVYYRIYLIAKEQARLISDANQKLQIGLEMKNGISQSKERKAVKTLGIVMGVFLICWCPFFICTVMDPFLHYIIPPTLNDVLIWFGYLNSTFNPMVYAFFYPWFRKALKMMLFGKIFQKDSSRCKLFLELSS
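Test system – hTAAR1-expressing CHO RD-HGA16 cells, Gα16-coupled · Also added – β-PEA at EC80 concentration, post-compound challenge · Compound – 3 µM, single point · Incubation – dye loading 75 min at 37 °C, then 30 min room temperature · Measured by – Fluo-8 intracellular calcium dye fluorescence, real-time kinetic reads · Benchmarks – vehicle and agonist controls · Replicates – singlicate, one well per test compound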
OXTR ag – human OXTR agonists, primary screen, fluorescence, CHO-OTR cells, Fluo-8 calcium; 320,000 compounds, 0.32% hits; activation, % at 3 µM; Fluo-8 calcium fluorescence; normalized: DMSO 0%, oxytocin 100%; Oxytocin receptor (Homo sapiens), P30559;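 active means activation above the mean of all tested compounds plus 3 SD, cutoff set per screening run, cut at about 20% in these data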;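 further: peak over basal fluorescence ratio from a 100 s FLIPR kinetic read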
TAAR1 ag – human TAAR1 agonists, primary screen, Fluo-8 calcium fluorescence, CHO RD-HGA16 cells; Trace amine-associated receptor 1 (Homo sapiens), Q96RJ0; vehicle wells 0%, saturating PEA agonist 100%; activation, % at 3 µM; 360,000 compounds, 0.99% hits; AID 624467, 2012;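 active means activation above the mean activation of all test compounds in the run plus 3 SD, cut at about 38% in these data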
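Test system: RD-HGA16 (CHO) cells co-expressing Gα16 and hTAAR1 | Doses: Single dose, 3 µM | Schedule: 17-24 h seeding, 75 min 37 °C dye, 30 min RT | Evaluation: % activation from peak over basal fluorescence ratio, DMSO-to-PEA scaled | Technique: Kinetic Fluo-8 calcium fluorescence | Benchmarks: Low control DMSO, high control PEA (EC100)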
TAAR1 ag conf – human TAAR1 agonists, retest of hits, confirmation, Fluo-8 calcium fluorescence, CHO RD-HGA16 cells; shares compounds with TAAR1 ag; scaled: DMSO 0%, maximal phenethylamine 100%; activation, % at 3 µM; 2,400 compounds, 82% hits; AID 651783, 2012;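 active means activation above a cutoff set at the run's mean compound activation plus 3 SD, cut at about 39% in these data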
Ga16 ag counter – nonselective calcium mobilization agonists, CHO-Ga16 cells, counter-screen for hTAAR1 agonist project, cell-based, fluorescence, CHO-Ga16 parental line; shares compounds with TAAR1 ag; Fluo-8 calcium fluorescence; normalized to maximal ATP response, DMSO zero; activation, % at 3 µM; 2,400 compounds, 50% hits;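 active means activation above the run cutoff, the mean activation over all tested wells plus 3 SD, cut at about 12% in these data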;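 further: 0% = DMSO wells and 100% = maximal ATP response on the peak over basal ratio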
TAAR1 desensitize – TAAR1 desensitization by agonist hits, confirmation, counter-screen for TAAR1 agonist project, cell-based, fluorescence, tachyphylaxis; inhibition, % at 3 µM; 2,400 compounds, 46% hits; shares compounds with TAAR1 ag; CHO RD-HGA16 hTAAR1, Fluo-8 calcium, beta-PEA response inhibition;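 active means inhibition above the run cutoff, the mean inhibition of all test compounds plus 3 SD, cut at about 49% in these data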;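 further: beta-PEA stimulus applied at its EC80; loss of beta-PEA calcium signal after compound pretreatment read as receptor desensitization; 0% = DMSO with beta-PEA at EC80 and 100% = DMSO alone without agonist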
Ga16 nonsel ant – inhibition of ATP-evoked calcium response in CHO-Ga16 cells, counter-screen for TAAR1 agonist project, cell-based, fluorescence; inhibition, % at 3 µM; CHO-Ga16 ATP-induced calcium, Fluo-8 fluorescence; shares compounds with TAAR1 ag; AID 651952, 2012; 2,400 compounds, 39% hits;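 active means inhibition above the plate's mean compound inhibition plus 3 SD, computed per plate, cut at about 22% in these data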;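 further: 0% = EC80 ATP with DMSO and 100% = DMSO wells without ATP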
* marks the source's active call; other numbers are inactive results; . = no result given. Sampled rows, rich in hits. Any-hit rate of the full collection: about 2.3%.

SMILES | V1aR counter | OXTR potentiate | TAAR1 antagonist | OXTR ag | TAAR1 ag | TAAR1 ag conf | Ga16 ag counter | TAAR1 desensitize | Ga16 nonsel ant
O=C(NCCCc1ccccc1)C(=O)NCC1OCCN1S(=O)(=O)c1cc(F)ccc1F (centres undefined) | 3.0 | -6.7 | -2.2 | -1.0 | 1.1 | . | . | . | .
COc1ccc(-c2cc(NC(=O)Cc3c[nH]c4ccccc34)ccc2N(C)c2cccnc2)cc1F | . | . | 16.8 | . | 4.0 | . | . | . | .
CN(Cc1ccccc1)C(=O)c1ccc(NC(=O)Cc2ccc(NC(=O)C3CCCN(C(=O)CCc4ccccc4)C3)cc2)cc1 (centres undefined) | . | . | 16.5 | . | -0.1 | . | . | . | .
C=CCc1c(C)[nH]c(=O)[nH]c1=O | 0.3 | -1.9 | -20.7 | 0.8 | 71.8* | 5.5 | 4.1 | -1.2 | 7.3
CCc1ccc(C(O)c2ncc(-c3ccc(Cl)cc3)[nH]2)cc1 (centres undefined) | . | . | -16.6 | . | 4.2 | . | . | . | .
CCN(CC)CCNC(=O)c1ccc(NC(=O)c2ccc(S(=O)(=O)N(C)c3ccccc3OC)cc2)cc1 | . | . | -3.5 | . | 1.7 | . | . | . | .
COc1ccc(NC(=O)c2cc(Br)c(Br)s2)cn1 | 1.5 | -9.0 | 28.9 | 0.9 | 71.0* | 48.5* | 42.1* | 35.9 | 10.6
COCCNc1nc2c(c(=O)n(Cc3ccccc3F)c(=O)n2C)n1C | 0.0 | -7.6 | -15.2 | -0.3 | 1.1 | . | . | . | .
O=C(NCCc1cccs1)c1ccc(CS(=O)Cc2cccc(Cl)c2)o1 (centres undefined) | . | . | 21.9 | . | 63.2* | 56.8* | 0.6 | 38.6 | 5.2
COc1cc(C(C(=O)NCc2ccccc2)N(Cc2ccco2)C(=O)c2cnccn2)cc(OC)c1OC (centres undefined) | -0.5 | -15.1 | 7.8 | -0.5 | 0.4 | . | . | . | .
O=C(c1ccccc1)c1ccc(Oc2ccc(C(=O)O)c(C(=O)O)c2)cc1 | 0.2 | -7.3 | -9.2 | -0.6 | 0.1 | . | . | . | .
CCc1ccc(NC(=O)Cn2cnc3c(=O)n(C)c(=O)n(C)c32)cc1 | 0.2 | -3.6 | -15.1 | 1.1 | 0.0 | . | . | . | .
O=C(CC1C(=O)NCCN1CC1CCCCC1)NCCc1ccc(F)cc1 (centres undefined) | -0.4 | -12.2 | -17.2 | -1.3 | 45.5* | 49.5* | 0.5 | 5.4 | 2.3
O=C(O)C1C2C=CC(C2)C1C(=O)NCCCc1ccccc1 (centres undefined) | 0.0 | -2.6 | 28.5 | 0.3 | 76.1* | 79.6* | 0.8 | 30.9 | 2.7
O=C(C1CCCN(S(=O)(=O)c2cccc3nsnc23)C1)N1CCCCCC1 (centres undefined) | 0.3 | -12.5 | 17.8 | -0.4 | 0.3 | . | . | . | .
Fc1ccc(Nc2nc(N3CCOCC3)c3ccccc3n2)cc1 | 1.9 | -7.5 | 63.2* | 2.0 | 64.8* | 65.0* | 7.4 | 41.9 | 16.4
CCCCOc1cc(NCc2ccccc2)c2ncn(C(C)C)c2c1 | 8.6 | 6.1 | 49.7* | 2.5 | 65.6* | 28.8 | 24.1* | 24.6 | 23.8*
CCCc1cc(=O)[nH]c(SCC(=O)N2CCc3ccccc3C2)n1 | 0.4 | 0.5 | 55.1* | 0.2 | 85.4* | 91.7* | 4.9 | 29.0 | -0.2
